Assay results reported in ChEMBL document CHEMBL1811838, “Antimalarial activity of natural and synthetic prodiginines” (J Med Chem, 2011).

How the values were obtained:
[1] = Toxicity in C57BL/6J mouse splenic lymphocytes after 72 hrs by Alamar blue Assay; type: cell-based; conditions: splenic lymphocyte
Summary of the method: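 Splenic lymphocytes from C57BL/6J mice washed, then stimulated with 1 μg/mL concanavalin A in RPMI/10% FBS with 50 μM β-mercaptoethanol. Seeded at 2 × 10^5 cells/well with serially diluted compound for 72 h at 37 °C, 5% CO2. Resazurin added (final 10 μM) for another 24 h; fluorescence read at ex 560/em 590 nm.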

[2] = tested on: Plasmodium falciparum; experiment: Antimalarial activity multidrug-resistant Plasmodium falciparum Dd2 after 72 hrs by SYBR Green I based fluorescence assay; type: functional, organism-based; conditions: Dd2, 72 h
Summary of the method: (§1)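 P. falciparum (D6 pansensitive; Dd2 MDR) cultured under standard conditions and grown 72 h with varying compound concentrations, chloroquine positive control or no drug, each condition in quadruplicate. Growth measured by SYBR Green I fluorescence with minor modifications; IC50 = concentration inhibiting growth by 50%.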

[3] = tested on: Plasmodium falciparum; experiment: Antimalarial activity Plasmodium falciparum D6 after 72 hrs by SYBR Green I based fluorescence assay; type: functional, organism-based; conditions: D6, 72 h; summary of the method: as §1
[4] = tested on: Mus musculus; experiment: Toxicity in Plasmodium yoelii infected CF-1 mouse assessed as weight loss at 5 mg/kg, po qd for 3 days relative to control; type: organism-based; design: dose 5 mg/kg, route oral; conditions: in vivo, 72 h
Summary of the method: (§2)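 Female outbred CF-1 mice were infected i.v. via the tail vein with 5 × 10^5 P. yoelii Kenya-infected erythrocytes, in groups of five. Compound or vehicle alone was given by gavage in caprylic/capric triglyceride once daily for 3 days, starting 24 h post-infection. One day after the last dose, Giemsa-stained thin smears were scored by microscopy for % parasitemia versus untreated controls. Group mean weight was recorded as day 3 versus day 0.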

[5] = tested on: Plasmodium yoelii; experiment: Antimalarial activity Plasmodium yoelii infected in CF-1 mouse assessed as reduction of parasitemia at 25 mg/kg, po qd for 3 days administered 24 hrs after infection measured after 24 hrs last dose relative to control; type: functional; design: scale not given: the % may be the effect or the level left
Summary of the method: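 Female outbred CF-1 mice infected iv (tail vein) with 5 × 10^5 P. yoelii Kenya-infected erythrocytes. Groups of five given compound or vehicle alone by gavage in caprylic/capric triglyceride once daily for 3 days starting 24 h post-infection. One day after last dose, Giemsa-stained thin smears scored microscopically for % infected erythrocytes vs untreated controls. Group mean weight day 3 vs day 0. Smear-negative mice followed; parasite-free at 28 days counted cured.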

[6] = tested on: Plasmodium yoelii; experiment: Antimalarial activity Plasmodium yoelii infected in CF-1 mouse assessed as reduction of parasitemia at 5 mg/kg, po qd for 3 days administered 24 hrs after infection measured after 24 hrs last dose relative to control; type: functional; design: scale not given: the % may be the effect or the level left; summary of the method: as §2
[7] = tested on: Mus musculus; experiment: Toxicity in Plasmodium yoelii infected CF-1 mouse assessed as weight loss at 25 mg/kg, po qd for 3 days relative to control; type: organism-based; design: dose 25 mg/kg, route oral; conditions: in vivo, 72 h; summary of the method: as §2

Row | Compound | IC50 [1] [nM] | IC50 [2] [nM] | IC50 [3] [nM] | Activity [4] [%] | Activity [5] [%] | Activity [6] [%] | Activity [7] [%]
1 | COC1=CC(c2ccc[nH]2)=N/C1=C\c1[nH]ccc1Cc1ccccc1 | < 125 | 86 |  |  |  |  | 
2 | CCCCCCCCc1cc[nH]c1/C=C1\N=C(c2ccc[nH]2)C=C1OC | < 125 | 1.8 | 4.6 |  |  |  | 
3 | CCN(CC)CCCC(C)Nc1ccnc2cc(Cl)ccc12 (stereo unspecified) [CHLOROQUINE] | 16000 |  |  |  |  |  | 
4 | COC1=CC(c2ccc[nH]2)=N/C1=C\c1[nH]c(Cc2ccc(Br)cc2)cc1Cc1ccc(F)cc1 | < 125 | 5.1 | 5.7 |  |  |  | 
5 | COC1=CC(c2ccc[nH]2)=N/C1=C\c1[nH]ccc1CC(C)C | < 125 | 230 | 460 |  |  |  | 
6 | COC1=CC(c2cc3ccccc3[nH]2)=N/C1=C\c1[nH]c(C)cc1C [OBATOCLAX] | < 125 | 4950 | 4250 |  |  |  | 
7 | CCCCCCCCc1cc(CCC)c(/C=C2\N=C(c3ccc[nH]3)C=C2OC)[nH]1 | < 125 | 2.7 | 2.9 | 100.1 | 100 | 90 | 92.4
8 | COC1=CC(c2ccc[nH]2)=N/C1=C\c1[nH]c(Cc2ccc(Br)cc2)cc1Cc1ccc(Cl)cc1 | < 125 | 7.7 | 8.3 |  |  |  | 
9 | COC1=CC(c2ccc[nH]2)=N/C1=C\c1[nH]c(Cc2ccc(Br)cc2)cc1Cc1ccc(Br)cc1 | < 125 | 11 | 14 |  |  |  | 
10 | COC1=CC(c2ccco2)=N/C1=C\c1[nH]c(C)cc1C | 3890 | > 25000 | > 25000 |  |  |  | 
11 | CCCCCC1=C/C(=C/c2[nH]c(-c3ccc[nH]3)cc2OC)N=C1C [PRODIGIOSIN] |  |  | 8 |  |  |  | 
12 | CCCCCCCCCCCC1=N/C(=C\c2[nH]c(-c3ccc[nH]3)cc2OC)C=C1 [UNDECYLPRODIGININE] |  |  | 7.7 |  |  |  | 
13 | CCCCCCc1cc(Cc2ccc(F)cc2)c(/C=C2\N=C(c3ccc[nH]3)C=C2OC)[nH]1 | 1460 | 0.9 |  |  |  |  | 
14 | COC1=CC(c2ccc[nH]2)=N/C1=C\c1[nH]c(Cc2ccc(Cl)cc2Cl)cc1Cc1ccc(Cl)cc1Cl | < 125 | 11 | 12.6 |  |  |  | 
15 | CCCCCCc1cc(CCCCCC)c(/C=C2\N=C(c3ccc[nH]3)C=C2OC)[nH]1 | < 125 | 1.1 | 1.7 |  |  |  | 
16 | COC1=CC(c2cccs2)=N/C1=C\c1[nH]c(C)cc1C | 3530 | > 25000 | > 25000 |  |  |  | 
17 | COC1=CC(c2ccc[nH]2)=N/C1=C\c1ccc(CCCCCCCCCCCN)[nH]1 |  |  | 1700 |  |  |  | 
18 | COC1=CC(c2ccc[nH]2)=N/C1=C\c1[nH]c(C)cc1C | < 125 | 8130 | 8900 |  |  |  | 
19 | CCCCCCCc1cc(Cc2ccc(Cl)cc2)c(/C=C2\N=C(c3ccc[nH]3)C=C2OC)[nH]1 | < 125 | 2.2 | 2.8 |  |  |  | 
20 | CCCCCCc1cc(Cc2ccc(Br)cc2)c(/C=C2\N=C(c3ccc[nH]3)C=C2OC)[nH]1 | < 125 | 2.8 |  |  |  |  | 
21 | CCCCCCCc1cc(CCCCCC)c(/C=C2\N=C(c3ccc[nH]3)C=C2OC)[nH]1 | < 125 | 1.2 | 2.1 |  |  |  | 
22 | CCCCCCc1ccc(/C=C2\N=C(c3ccc[nH]3)C=C2OC)[nH]1 | < 125 | 450 | 375 |  |  |  | 
23 | COC1=CC(c2ccc[nH]2)=N/C1=C\c1[nH]ccc1Cc1ccc(OC)cc1 | < 125 | 156 | 170 |  |  |  | 
24 | COC1=CC(c2ccc[nH]2)=N/C1=C\c1[nH]c(Cc2ccccc2Cl)cc1Cc1ccccc1Cl | < 125 | 4.9 | 3.6 |  |  |  | 
25 | CCCCc1ccc(/C=C2\N=C(c3ccc[nH]3)C=C2OC)[nH]1 | < 125 | 1590 | 1780 |  |  |  | 
26 | COC1=CC(c2ccccc2)=N/C1=C\c1[nH]c(C)cc1C | 7950 | 13600 | 19400 |  |  |  | 
27 | CCCCCCCCCCCCCCCCc1cc[nH]c1/C=C1\N=C(c2ccc[nH]2)C=C1OC | 3630 | > 25000 | > 25000 |  |  |  | 
28 | CCCCCCCCc1cc(Cc2ccc(Cl)cc2)c(/C=C2\N=C(c3ccc[nH]3)C=C2OC)[nH]1 | 1100 | 12 | 16 | 100.2 | 100 | 72 | 93.4
